Results on 17 molecules are retold here after ChEMBL document CHEMBL1131233, “Synthesis and structure-activity relationships of bafilomycin A1 derivatives as inhibitors of vacuolar H+-ATPase” (J Med Chem, 1998).

Molecules are shown by their SMILES.

The target of this assay is V-type proton ATPase subunit B, brain isoform (Bos taurus) (UniProt P31408). The experiment in a line: Inhibition of V-ATPase-driven proton transport in membrane vesicles derived from bovine chromaffin granules (bCG); Potency ratio expressed as IC50 of compound/IC50 of baf A1. Put shortly: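 Proton transport in bovine chromaffin granule inside-out vesicles, read by acridine orange (5 μM) fluorescence quench with 1 mM Na₂ATP, pH 7.4. IC50 from ≥3 duplicated doses by four-parameter logistic fit. Each IC50 is divided by the bafilomycin A₁ IC50 from the same experiment, to correct for membrane batch and protein level.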
Sequence of V-type proton ATPase subunit B, brain isoform (Bos taurus) (P31408 whole entry, canonical isoform): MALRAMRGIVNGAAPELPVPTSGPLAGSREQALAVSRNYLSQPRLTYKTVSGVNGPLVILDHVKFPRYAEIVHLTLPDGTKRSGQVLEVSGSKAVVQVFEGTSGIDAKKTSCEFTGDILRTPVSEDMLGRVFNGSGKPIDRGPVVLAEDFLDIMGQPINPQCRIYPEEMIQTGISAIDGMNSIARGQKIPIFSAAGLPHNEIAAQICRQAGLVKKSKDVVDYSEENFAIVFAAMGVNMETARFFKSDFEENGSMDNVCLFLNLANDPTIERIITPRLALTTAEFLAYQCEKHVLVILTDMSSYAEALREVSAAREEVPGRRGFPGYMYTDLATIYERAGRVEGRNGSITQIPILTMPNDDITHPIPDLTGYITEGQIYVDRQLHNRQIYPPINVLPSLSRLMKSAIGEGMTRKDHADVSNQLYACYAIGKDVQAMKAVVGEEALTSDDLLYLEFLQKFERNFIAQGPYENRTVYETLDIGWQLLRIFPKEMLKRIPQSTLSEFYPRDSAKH
In the case of `CO/C1=C\C(C)=C\C(C)C(=O)[C@@H](C)C/C(C)=C/C=C/C(OC)[C@@H]([C@@H](C)C(=O)[C@H](C)C2=CC(=O)[C@H](C)[C@@H](C(C)C)O2)OC1=O` (some centres not stated), the Potency ratio was 3050. Under `COC(=O)/C(=C/C(C)=C/[C@@H](C)[C@@H](O)[C@@H](C)C/C(C)=C/C=C/[C@H](OC)[C@H](O)[C@@H](C)[C@@H](O)[C@H](C)[C@@]1(O)C[C@@H](O)[C@H](C)[C@@H](C(C)C)O1)OC` stands 330; under `CO/C1=C\C(C)=C\[C@@H](C)[C@@H](O)[C@@H](C)C/C(C)=C/C=C/[C@H](OC)[C@@H]([C@@H](C)[C@@H](O)[C@H](C)[C@@]2(O)CC(=O)[C@H](C)[C@@H](C(C)C)O2)OC1=O`, 2.2; under `CO/C1=C\C(C)=C\[C@@H](C)[C@@H](O)[C@@H](C)C/C(C)=C/C=C/[C@H](OC)[C@@H]([C@@H](C)[C@@H](O)[C@H](C)[C@@]2(O)C[C@@H](NC3CCCCC3)[C@H](C)[C@@H](C(C)C)O2)OC1=O`, 9.2. On to `C/C=C/CC(O)[C@@H](C)[C@H](O)[C@H](C)[C@H]1OC(=O)/C(OC)=C/C(C)=C/[C@@H](C)[C@@H](O)[C@@H](C)C/C(C)=C/C=C/[C@@H]1OC` (some centres not stated), for which the Potency ratio was found to be 2.6.

As for `CCCO[C@@H]1C[C@](OC)([C@@H](C)[C@H](O)[C@H](C)[C@H]2OC(=O)/C(OC)=C/C(C)=C/[C@@H](C)[C@@H](O)[C@@H](C)C/C(C)=C/C=C/[C@@H]2OC)O[C@H](C(C)C)[C@H]1C`, the Potency ratio is 5. For `CO/C1=C\C(C)=C\[C@@H](C)[C@@H](O)[C@@H](C)C/C(C)=C/C=C/[C@H](OC)[C@@H]([C@@H](C)[C@@H](O)[C@H](C)[C@@]2(O)C[C@@H](O)[C@H](C)[C@@H](C(C)C)O2)OC1=O` the value was 1. For `CO/C1=C\C(C)=C\[C@@H](C)C(=O)[C@@H](C)C/C(C)=C/C=C/[C@H](OC)[C@@H]([C@@H](C)[C@@H](O)[C@H](C)[C@@]2(O)CC(=O)[C@H](C)[C@@H](C(C)C)O2)OC1=O` the value was 112.

As to `CCO[C@@H]1C[C@](O)([C@@H](C)[C@H](O)[C@H](C)[C@H]2OC(=O)/C(OC)=C/C(C)=C/[C@@H](C)[C@@H](O)[C@@H](C)C/C(C)=C/C=C/[C@@H]2OC)O[C@H](C(C)C)[C@H]1C`, the Potency ratio is 1.2. `CO/C1=C\C(C)=C\[C@@H](C)[C@@H](O)[C@@H](C)C/C(C)=C/C=C/[C@H](OC)[C@@H]([C@@H](C)[C@@H](O)[C@H](C)[C@@]2(O)C[C@@H](N3CCCCC3)[C@H](C)[C@@H](C(C)C)O2)OC1=O`: the Potency ratio stood at 6.7. As for `CO/C1=C\C(C)=C\[C@@H](C)[C@@H](O)[C@@H](C)C/C(C)=C/C=C/[C@H](OC)[C@@H]([C@@H](C)[C@@H](O)[C@H](C)C(=O)/C=C/[C@H](C)C(O)C(C)C)OC1=O` (some centres not stated), the Potency ratio was found to be 15. Under `CO/C1=C\C(C)=C\[C@@H](C)[C@@H](O)[C@@H](C)C/C(C)=C/C=C/[C@H](OC)[C@@H]([C@@H](C)[C@@H](O)[C@H](C)[C@@]2(O)C[C@@H](OC)[C@H](C)[C@@H](C(C)C)O2)OC1=O` stands 1.2; under `COC1/C=C(\C)C[C@@H](C)[C@@H](O)[C@@H](C)CC(C)/C=C/CC(OC)[C@@H]([C@@H](C)[C@@H](O)[C@H](C)[C@@]2(O)C[C@@H](O)[C@H](C)[C@@H](C(C)C)O2)OC1=O` (some centres not stated), 2110; under `CO/C1=C\C(C)=C\[C@@H](C)[C@@H](O)[C@@H](C)C/C(C)=C/C=C/[C@H](OC)[C@@H]([C@@H](C)[C@@H](O)[C@H](C)C(O)C[C@H](O)[C@H](C)C(O)C(C)C)OC1=O` (some centres not stated), 8.2.

`CO/C1=C\C(C)=C\[C@@H](C)C(=O)[C@@H](C)C/C(C)=C/C=C/[C@H](OC)[C@@H]([C@@H](C)[C@@H](O)[C@H](C)[C@@]2(O)C[C@@H](O)[C@H](C)[C@@H](C(C)C)O2)OC1=O`: the Potency ratio is 32. For `CO/C1=C\C(C)=C\[C@@H](C)[C@@H](O)[C@@H](C)C/C(C)=C/C=C/[C@H](OC)[C@@H]([C@@H](C)[C@@H](O)[C@H](C)[C@@]2(OC)C[C@@H](O)[C@H](C)[C@@H](C(C)C)O2)OC1=O`, the Potency ratio came out at 1.4. Under `C/C=C/CC(=O)[C@@H](C)[C@H](O)[C@H](C)[C@H]1OC(=O)/C(OC)=C/C(C)=C/[C@@H](C)[C@@H](O)[C@@H](C)C/C(C)=C/C=C/[C@@H]1OC` stands 21.
